Reference: ChEMBL document CHEMBL1132620, “Piperazine imidazo[1,5-a]quinoxaline ureas as high-affinity GABAA ligands of dual functionality” (J Med Chem, 1999)
Active and inactive are the calls of the source. The rule behind the calls is not given here.

What was measured:
[1] = target: T1, GABA-A receptor; anion channel (Rattus norvegicus) (UniProt O09028+P15431+P18506+P18508+P19969+P20236+P23574+P23576+P28471+P28473+P30191+P62813+P63079+P63138+Q91ZM7+Q9ES14); assay: (§1) Displacement of [3H]flunitrazepam from GABA-A benzodiazepine receptor of rat cortical membranes; assay type: cell membranes; set-up: concentration or dose not given beside the values; conditions: Membrane, concentration not given here
In short: (§2)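 Rat membranes incubated 60 min at 4 °C with [3H]flunitrazepam, 50 µg membrane protein and graded test drug in 200 µL containing NaCl, 10 mM Hepes/Tris pH 7.4 and 1 mM MgCl2; bound ligand separated by rapid filtration on GF/B; mean affinity, SE ≤10% of mean.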

[2] = target: GABA-A receptor; anion channel; assay: as §1; assay type: cell membranes, Membrane; in short: as §2
[3] = target: T1, GABA-A receptor; anion channel (Rattus norvegicus); assay: Shift in [35S]TBPS binding to GABA-A Benzodiazepine receptor of rat brain membrane
[4] = target: T2, GABA-A receptor; alpha-1/beta-2/gamma-2 (Homo sapiens) (UniProt P14867+P47870+P18507); assay: (§3) In vitro GABA-mediated chloride current in A293 cells expressing GABA-A benzodiazepine receptor alpha-1-beta-2-gamma-2 subunits at 5 uM; assay type: functional, cell-based; conditions: HEK293
Mus musculus [5] = assay: In vivo efficacy is evaluated by percent control of cerebellar GMP levels in (drug+stress) treated mice/mice under stress; assay type: functional; set-up: concentration or dose not given beside the values
In short: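 Male CF-1 mice given drug orally in vehicle 122 before electric footshock stress, controls given vehicle (1 mL/100 g); killed 30 min after treatment; cerebellum homogenized in 1% perchloric acid, iced 30 min, boiled 5 min, spun 17000g 20 min; supernatant cGMP by radioimmunoassay, expressed as % of stress control.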

Rattus norvegicus = assay: In vivo efficacy evaluated for ability to antagonize metrazole induced clonic convulsions in rat after ip injection; assay type: functional
[6] = target: T2, GABA-A receptor; alpha-1/beta-2/gamma-2 (Homo sapiens); assay: as §3; assay type: functional, cell-based; conditions: HEK293; remark: listed apart in the source
Mus musculus [7] = assay: In vivo acute electroshock physical dependence activity in mice; Not active.; assay type: functional, organism-based
Mus musculus [8] = species on record: Mus musculus; assay: Ability to antagonize the muscle relaxation effect in mice caused by a benzodiazepine full agonist, triazolam.; assay type: functional
In short: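 Muscle relaxation induced by triazolam; test compound and triazolam given separately, traction scored 30 min after dosing; ED50 for blocking the relaxant effect.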

Row | SMILES | inhibition [1] [%] | Ki [2] [nM] | Shift [3] | Change in Cl- current [4] | Control (Mus musculus [5]) [%] | ED50 (Rattus norvegicus) [mg/kg] | Change in Cl- current [6] | Acute electroshock activity (Mus musculus [7]) | ED50 (Mus musculus [8]) [mg/kg]
1 | Cc1ccc2c(c1)N(C(=O)N1C[C@@H](C)N[C@H](C)C1)Cc1c(C(=O)OC(C)(C)C)ncn1-2 | 22 | 5.17 | 0.1 | 0.05 | 49 | 6.3 | 0.7 |  | 
2 | CC(C)(C)OC(=O)c1ncn2c1CN(C(=O)N1CC3CC1CN3)c1cc(Cl)ccc1-2 (stereo not drawn) | 4 | 30.1 | 0.33 | 0.5 |  | > 50 | 0.3 | inactive | 
3 | C[C@@H]1CN(C(=O)N2Cc3c(C(=O)OC(C)(C)C)ncn3-c3ccc(F)cc32)C[C@H](C)N1C | 29 | 2.69 | 0.44 | -0.1 | 77 | 35.3 | 1 |  | 21.8
4 | CC(C)(C)OC(=O)c1ncn2c1CN(C(=O)N1CCN(C3CC3)CC1)c1cc(Cl)ccc1-2 | 24 | 5.39 | 0.76 | 0.75 |  | 12.5 | 0.42 | inactive | > 30
5 | C[C@@H]1CN(C(=O)N2Cc3c(C(=O)OC(C)(C)C)ncn3-c3ccc(Cl)cc32)C[C@H](C)N1S(C)(=O)=O.ClCCl | 8 | 4.18 | 0.76 | 0.9 |  | > 50 |  | inactive | > 30
6 | CC(C)(C)OC(=O)c1ncn2c1CN(C(=O)N1CCN(CC(F)(F)F)CC1)c1cc(Cl)ccc1-2 | 10 | 10.9 | 0.81 | 1 |  | > 50 | 0.8 | inactive | > 30
7 | C[C@@H]1CN(C(=O)N2Cc3c(C(=O)OC(C)(C)C)ncn3-c3cccc(Cl)c32)C[C@H](C)N1 | 44 | 28.2 | 0.05 | 0.29 | 95 | > 50 |  |  | > 30
8 | C[C@@H]1CN(C(=O)N2Cc3c(C(=O)OC(C)(C)C)ncn3-c3ccc(Cl)cc32)CCN1 | 75 | 5.96 | 0.01 | 0 | 57 | 3.7 | 0.6 |  | 27.5
9 | C[C@H]1CN(C(=O)N2Cc3c(C(=O)OC(C)(C)C)ncn3-c3ccc(C(F)(F)F)cc32)CCN1 | 21 | 42.8 | 0.54 | 0.7 | 82 | 25 | 0.8 | inactive | > 30
10 | C[C@@H]1CN(C(=O)N2Cc3c(C(=O)OC(C)(C)C)ncn3-c3ccc(Cl)cc32)C[C@H](C)N1CC(F)(F)F | 19 | 37.8 | 0.67 | 0 |  | 42 | 0.5 | inactive | > 30
11 | CC1CNCC(C)N1C(=O)N1Cc2c(C(=O)OC(C)(C)C)ncn2-c2ccc(F)cc21 (stereo not drawn) | 69 | 3.45 | 0.02 | 0 | 100 | 10.5 | 0.72 |  | > 30
12 | CC1(C)CN(C(=O)N2Cc3c(C(=O)OC(C)(C)C)ncn3-c3ccc(Cl)cc32)CCN1 | 13 | 3.03 | -0.01 | 0 |  | > 50 | 0.33 | inactive | > 30
13 | C[C@@H]1CN(C(=O)N2Cc3c(C(=O)OC(C)(C)C)ncn3-c3ccc(C(F)(F)F)cc32)C[C@@H](C)N1 | 24 | 37.1 | 0.68 | 0.8 | 92 | 4.4 | 0.7 |  | > 30
14 | C[C@@H]1CN(C(=O)N2Cc3c(C(=O)OC(C)(C)C)ncn3-c3cccc(Cl)c32)C[C@H](C)N1C | 49 | 56.3 | 0.22 | 0.71 | 102 | > 50 |  | inactive | > 30
15 | C[C@@H]1CN(C(=O)N2Cc3c(C(=O)OC(C)(C)C)ncn3-c3ccc(C(F)(F)F)cc32)CCN1 | 30 | 23.2 | 0.6 | 1 | 88 | 8.9 | 1 |  | > 30
16 | CN1CCN(C(=O)N2Cc3c(C(=O)OC(C)(C)C)ncn3-c3ccc(Cl)cc32)CC1(C)C | 11 | 4.35 | 0.21 | 0.5 |  | 35.3 | 1.1 | inactive | > 30
17 | Cc1ccc2c(c1)N(C(=O)N1CCN[C@H](C)C1)Cc1c(C(=O)OC(C)(C)C)ncn1-2 | 51 | 5.47 | 0.19 | 0.1 | 59 | 2.7 | 0.8 |  | 17.3
18 | C[C@@H]1CN(C(=O)N2Cc3c(C(=O)OC(C)(C)C)ncn3-c3ccc(F)cc32)C[C@H](C)N1 | 95 | 1.04 | -0.14 | 0 | 74 | 35.3 | 0.5 |  | > 30
19 | CC1CN(C(=O)N2Cc3c(C(=O)OC(C)(C)C)ncn3-c3ccc(Cl)cc32)CC(C)N1 (stereo not drawn) | 63 | 2.35 | 0.41 | 0.8 |  | 10.5 | 0.6 |  | 17.3
20 | CC1CN(C)CC(C)N1C(=O)N1Cc2c(C(=O)OC(C)(C)C)ncn2-c2ccc(F)cc21 (stereo not drawn) | 68 | 13.3 | 0.63 | 0.75 | 82 | 8.8 |  |  | > 30
21 | C[C@@H]1CN(C(=O)N2Cc3c(C(=O)OC(C)(C)C)ncn3-c3ccccc32)C[C@H](C)N1 | 82 | 3.04 | -0.018 | 0 | 94 | > 50 | 0.5 |  | > 30
